In ChEMBL document CHEMBL1806357, “A regioselective synthesis of some new pyrazol-1'-ylpyrazolo[1,5-a]pyrimidines in aqueous medium and their evaluation as antimicrobial agents” (2011):
Values after ≈ are worked out from the molar mass of the structure shown.

Columns and labels:
Pseudomonas aeruginosa [1] = experiment: Antibacterial activity against Pseudomonas aeruginosa ATCC 25668 after 24 hrs by broth microdilution method; format: functional
Staphylococcus aureus [2] = experiment: Antibacterial activity against Staphylococcus aureus ATCC 9144 after 24 hrs by broth microdilution method; format: functional
Staphylococcus aureus [3] = experiment: Antibacterial activity against Staphylococcus aureus ATCC 9144 at 4 ug/ml after 24 hrs by agar-well diffusion technique; format: functional, organism-based
Summary of the method: (§1)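 Agar-well diffusion. Bacteria were kept at 5–8 °C on Brain Heart Infusion agar. Inocula came from 24 h cultures adjusted to 0.5 McFarland (1 × 10^6 CFU/ml). 100 µl was seeded into 20 ml molten Mueller Hinton agar. 6 mm wells received 100 µl of sample, with gentamicin standard at 4 µg/ml and DMSO as negative control. Plates ran 24 h at 37 ± 1 °C; inhibition zone diameter in mm.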

Bacillus cereus [4] = experiment: Antibacterial activity against Bacillus cereus ATCC 11778 after 24 hrs by broth microdilution method; format: functional
Bacillus cereus [5] = experiment: Antibacterial activity against Bacillus cereus ATCC 11778 at 4 ug/ml after 24 hrs by agar-well diffusion technique; format: functional, organism-based; summary of the method: as §1
Escherichia coli [6] = experiment: Antibacterial activity against Escherichia coli ATCC 8739 after 24 hrs by broth microdilution method; format: functional
Escherichia coli [7] = experiment: Antibacterial activity against Escherichia coli ATCC 8739 at 4 ug/ml after 24 hrs by agar-well diffusion technique; format: functional, organism-based; summary of the method: as §1
Pseudomonas aeruginosa [8] = experiment: Antibacterial activity against Pseudomonas aeruginosa ATCC 25668 at 4 ug/ml after 24 hrs by agar-well diffusion technique; format: functional, organism-based; summary of the method: as §1
Staphylococcus aureus [9] = experiment: Antibacterial activity against Staphylococcus aureus ATCC 9144 at 2 mg/ml after 24 hrs by agar-well diffusion technique; format: functional; conditions: ATCC 9144, 24 h, read-out: DIZ
Summary of the method: (§2)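 Agar-well diffusion used MHA seeded with 24 h cultures at 0.5 McFarland (1 × 10^6 CFU/ml). 100 µl of compound (2 mg/ml in DMSO, filter-sterilized) went into each 6 mm well. Plates were incubated upright at 37 ± 1 °C for 24 h, and the inhibition zone diameter was measured in mm. DMSO was the negative control. Values are the mean of three replicates.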

Pseudomonas aeruginosa [10] = experiment: Antibacterial activity against Pseudomonas aeruginosa ATCC 25668 at 2 mg/ml after 24 hrs by agar-well diffusion technique; format: functional; conditions: ATCC 25668, 24 h, read-out: DIZ; summary of the method: as §2
Escherichia coli [11] = experiment: Antibacterial activity against Escherichia coli ATCC 8739 at 2 mg/ml after 24 hrs by agar-well diffusion technique; format: functional; conditions: ATCC 8739, 24 h, read-out: DIZ; summary of the method: as §2
Bacillus cereus [12] = experiment: Antibacterial activity against Bacillus cereus ATCC 11778 at 2 mg/ml after 24 hrs by agar-well diffusion technique; format: functional; conditions: ATCC 11778, 24 h, read-out: DIZ; summary of the method: as §2
Aspergillus terreus [13] = experiment: Antifungal activity against Aspergillus terreus at 100 ug/ml after 7 days by poisoned food technique relative to control; format: functional
Summary of the method: (§3)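 Poisoned food technique with soil-isolated fungi on PDA. Compound from a 1 mg/ml DMSO stock was added to molten agar at 40 ± 2 °C to give 10, 50, 100 or 200 µg/ml. A 6 mm mycelial disc from a 6-day culture was placed centrally, and plates were held at 28 ± 1 °C. Radial growth was measured after 7 days, and % inhibition was calculated against PDA/DMSO control, in triplicate.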

Helminthosporium [14] = experiment: Antifungal activity against Helminthosporium sp. at 10 ug/ml after 7 days by poisoned food technique relative to control; format: functional; summary of the method: as §3
Helminthosporium [15] = experiment: Antifungal activity against Helminthosporium sp. at 100 ug/ml after 7 days by poisoned food technique relative to control; format: functional; summary of the method: as §3
Aspergillus terreus [16] = experiment: Antifungal activity against Aspergillus terreus at 50 ug/ml after 7 days by poisoned food technique relative to control; format: functional; summary of the method: as §3
Aspergillus terreus [17] = experiment: Antifungal activity against Aspergillus terreus at 200 ug/ml after 7 days by poisoned food technique relative to control; format: functional; summary of the method: as §3
Helminthosporium [18] = experiment: Antifungal activity against Helminthosporium sp. at 200 ug/ml after 7 days by poisoned food technique relative to control; format: functional; summary of the method: as §3
Fusarium oxysporum [19] = experiment: Antifungal activity against Fusarium oxysporum at 10 ug/ml after 7 days by poisoned food technique relative to control; format: functional; summary of the method: as §3
Alternaria alternata [20] = experiment: Antifungal activity against Alternaria alternata at 10 ug/ml after 7 days by poisoned food technique relative to control; format: functional; summary of the method: as §3
Fusarium oxysporum [21] = experiment: Antifungal activity against Fusarium oxysporum at 100 ug/ml after 7 days by poisoned food technique relative to control; format: functional; summary of the method: as §3
Alternaria alternata [22] = experiment: Antifungal activity against Alternaria alternata at 50 ug/ml after 7 days by poisoned food technique relative to control; format: functional; summary of the method: as §3
Alternaria alternata [23] = experiment: Antifungal activity against Alternaria alternata at 200 ug/ml after 7 days by poisoned food technique relative to control; format: functional; summary of the method: as §3
Alternaria alternata [24] = experiment: Antifungal activity against Alternaria alternata at 100 ug/ml after 7 days by poisoned food technique relative to control; format: functional; summary of the method: as §3
Fusarium oxysporum [25] = experiment: Antifungal activity against Fusarium oxysporum at 200 ug/ml after 7 days by poisoned food technique relative to control; format: functional; summary of the method: as §3
Fusarium oxysporum [26] = experiment: Antifungal activity against Fusarium oxysporum at 50 ug/ml after 7 days by poisoned food technique relative to control; format: functional; summary of the method: as §3
Aspergillus terreus [27] = experiment: Antifungal activity against Aspergillus terreus at 10 ug/ml after 7 days by poisoned food technique relative to control; format: functional; summary of the method: as §3
Helminthosporium [28] = experiment: Antifungal activity against Helminthosporium sp. at 50 ug/ml after 7 days by poisoned food technique relative to control; format: functional; summary of the method: as §3
Alternaria alternata [29] = experiment: Antifungal activity against Alternaria alternata at 10 ug/ml after 7 days by poisoned food technique relative to 10 ug/ml mancozeb; format: functional
Helminthosporium [30] = experiment: Antifungal activity against Helminthosporium sp. at 10 ug/ml after 7 days by poisoned food technique relative to 10 ug/ml mancozeb; format: functional
Fusarium oxysporum [31] = experiment: Antifungal activity against Fusarium oxysporum at 10 ug/ml after 7 days by poisoned food technique relative to 10 ug/ml mancozeb; format: functional
Pseudomonas aeruginosa [32] = experiment: Antibacterial activity against Pseudomonas aeruginosa ATCC 25668 at 1 mg/ml after 24 hrs by agar-well diffusion technique; format: functional; conditions: ATCC 25668, 24 h, read-out: DIZ
Staphylococcus aureus [33] = experiment: Antibacterial activity against Staphylococcus aureus ATCC 9144 at 1 mg/ml after 24 hrs by agar-well diffusion technique; format: functional; conditions: ATCC 9144, 24 h, read-out: DIZ
Bacillus cereus [34] = experiment: Antibacterial activity against Bacillus cereus ATCC 11778 at 1 mg/ml after 24 hrs by agar-well diffusion technique; format: functional; conditions: ATCC 11778, 24 h, read-out: DIZ
Escherichia coli [35] = experiment: Antibacterial activity against Escherichia coli ATCC 8739 at 1 mg/ml after 24 hrs by agar-well diffusion technique; format: functional; conditions: ATCC 8739, 24 h, read-out: DIZ

Compound | MIC (Pseudomonas aeruginosa [1]; ATCC 25668, 24 h) [µg/mL] | MIC (Staphylococcus aureus [2]; ATCC 9144, 24 h) [µg/mL] | MIC (Bacillus cereus [4]; ATCC 11778, 24 h) [µg/mL] | zone of inhibition at 2000 µg/mL (Staphylococcus aureus [9]) [mm] | MIC (Escherichia coli [6]; ATCC 8739, 24 h) [µg/mL] | zone of inhibition at 2000 µg/mL (Pseudomonas aeruginosa [10]) [mm] | zone of inhibition at 2000 µg/mL (Escherichia coli [11]) [mm] | zone of inhibition at 2000 µg/mL (Bacillus cereus [12]) [mm] | Activity (Aspergillus terreus [13]) [%] | Activity (Helminthosporium [14]) [%] | Activity (Helminthosporium [15]) [%] | Activity (Aspergillus terreus [16]) [%] | Activity (Aspergillus terreus [17]) [%] | Activity (Helminthosporium [18]) [%] | Activity (Fusarium oxysporum [19]) [%] | Activity (Alternaria alternata [20]) [%] | Activity (Fusarium oxysporum [21]) [%] | Activity (Alternaria alternata [22]) [%] | Activity (Alternaria alternata [23]) [%] | Activity (Alternaria alternata [24]) [%] | also measured
GENTAMICIN | – | – | – | – | – | – | – | – | – | – | – | – | – | – | – | – | – | – | – | – | MIC (Pseudomonas aeruginosa [1]): 2 µg/mL; MIC (Staphylococcus aureus [2]): 2 µg/mL; inhibition zone (IZ) (Staphylococcus aureus [3]): 14 mm; MIC (Bacillus cereus [4]): 4 µg/mL; inhibition zone (IZ) (Bacillus cereus [5]): 14 mm; MIC (Escherichia coli [6]): 4 µg/mL; inhibition zone (IZ) (Escherichia coli [7]): 24 mm; inhibition zone (IZ) (Pseudomonas aeruginosa [8]): 12 mm
Cc1cc(-c2cccs2)n2nc(-n3nc(C)cc3-c3cccs3)cc2n1 | 200 (≈ 530 µM) | 200 (≈ 530 µM) | > 200 | 8 | 200 (≈ 530 µM) | 8 | 8 | 8 | – | – | – | – | – | – | – | – | – | – | – | – | –
Cc1cc(-c2ccc(Br)cc2)n2nc(-n3nc(C)cc3-c3ccc(Br)cc3)cc2n1 | > 100 | > 100 | > 100 | 8 | > 100 | 8 | 8 | 8 | – | – | – | – | – | – | – | – | – | – | – | – | –
Cc1cc(-c2ccc(Cl)cc2)n2nc(-n3nc(C)cc3-c3ccc(Cl)cc3)cc2n1 | 100 (≈ 230 µM) | 100 (≈ 230 µM) | 50 (≈ 115 µM) | 9 | 25 (≈ 57.6 µM) | 10 | 13 | 13 | 2.5 | 11.1 | 17.7 | 0 | 12.5 | 36.6 | 1.63 | 0 | 9.8 | 0 | 0 | 0 | Activity (Fusarium oxysporum [25]): 16.3%; Activity (Fusarium oxysporum [26]): 3.27%; Activity (Aspergillus terreus [27]): 0%; Activity (Helminthosporium [28]): 15.5%
Cc1nn(-c2cc3nc(C)c4c(n3n2)CCC4)c2c1CCC2 | > 400 | 400 (≈ 1360 µM) | 400 (≈ 1360 µM) | 7 | > 400 | 7 | 7 | 7 | – | – | – | – | – | – | – | – | – | – | – | – | –
Cc1cc(C)n2nc(-n3nc(C)cc3C)cc2n1 | > 400 | 400 (≈ 1660 µM) | > 400 | 7 | > 400 | 7 | 7 | 7 | 68.5 | 42.2 | 79.2 | 33.7 | 73.2 | 79.2 | 56 | 47.5 | 67 | 69.5 | 73.1 | 71.6 | fold change (FC) (Alternaria alternata [29]): 2.6; fold change (FC) (Helminthosporium [30]): 3.4; Activity (Fusarium oxysporum [25]): 71.9%; fold change (FC) (Fusarium oxysporum [31]): 2; Activity (Fusarium oxysporum [26]): 67%; Activity (Aspergillus terreus [27]): 9.87%; Activity (Helminthosporium [28]): 66.6%
Cc1cc(-c2ccccc2)n2nc(-n3nc(C)cc3-c3ccccc3)cc2n1 | > 200 | 200 (≈ 547 µM) | 200 (≈ 547 µM) | 8 | 200 (≈ 547 µM) | 7.5 | 8 | 8 | 19.2 | 0 | 0 | 13.5 | 19.7 | 0 | 8.53 | 18.2 | 3.65 | 20.7 | 20.7 | 19.5 | Activity (Fusarium oxysporum [25]): 2.4%; Activity (Fusarium oxysporum [26]): 6.09%; Activity (Aspergillus terreus [27]): 7.4%; Activity (Helminthosporium [28]): 0%
CC(=O)NC[C@H]1CN(c2ccc(N3CCOCC3)c(F)c2)C(=O)O1 [LINEZOLID] | > 100 | – | > 100 | – | > 100 | – | – | – | – | – | – | – | – | – | – | – | – | – | – | – | zone of inhibition at 1000 µg/mL (Pseudomonas aeruginosa [32]): 8.5 mm; zone of inhibition at 1000 µg/mL (Staphylococcus aureus [33]): 18 mm; zone of inhibition at 1000 µg/mL (Bacillus cereus [34]): 10 mm; zone of inhibition at 1000 µg/mL (Escherichia coli [35]): 12 mm
Cc1ccc(-c2cc(C)nn2-c2cc3nc(C)cc(-c4ccc(C)cc4)n3n2)cc1 | 100 (≈ 254 µM) | 100 (≈ 254 µM) | 100 (≈ 254 µM) | 8 | 50 (≈ 127 µM) | 8 | 10.5 | 8.5 | – | – | – | – | – | – | – | – | – | – | – | – | –
COc1ccc(-c2cc(C)nn2-c2cc3nc(C)cc(-c4ccc(OC)cc4)n3n2)cc1 | > 100 | > 100 | > 100 | 8 | > 100 | 8 | 8 | 8 | 7.5 | 0 | 27.7 | 6.25 | 11.3 | 62.2 | 6.55 | 0 | 26.2 | 0 | 11.1 | 11.1 | Activity (Fusarium oxysporum [25]): 20%; Activity (Fusarium oxysporum [26]): 3.27%; Activity (Aspergillus terreus [27]): 2.5%; Activity (Helminthosporium [28]): 0%
